Screening data as filed in PubChem BioAssay.
Most compounds without a hit are left out; they make up all but 4.9% or so of the library.
APP 5'UTR act: APP 5'UTR luciferase reporter activation; SH-SY5Y APP 5'UTR luciferase reporter, luminescence; zero percent = DMSO vehicle wells; activation, % at 2 µM; hit rate 1% among 190,000;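 active = activation above a set limit, based on mean plus 3 SD of controls, cut at about 140% in these data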
STAT1 inh: reduces IFN-gamma driven STAT1 reporter signal; NIH 3T3 STAT1-luciferase reporter, luminescence; inhibition, % at 5.5 µM; hit rate 0.35% among 200,000;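 active = inhibition above a set limit, the mean inhibition across all tested compounds plus 3 SD, cut at about 34% in these data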
NF-kB expr up: NF-kB expression increase, human neuronal cells. NF-kB reporter expression; hits give high values. fold change at 12.5 µM. hit rate 1.6% among 190,000. AID 1239; in the data active = fold change above about 3.3
STAT3 act-1: STAT3 signaling activation. U3A cells, IL-6 STAT3-luciferase reporter, luminescence; 100% = signal with IL-6 EC80 alone. activation (% of control), % at 5.6 µM. hit rate 0.91% among 190,000;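 active = activation above the screen-wide mean of compound activation plus 3 SD, cut at about 130% in these data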
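System – human U3A cells carrying STAT3-luciferase construct · Probe or stimulus – Interleukin-6, 33 ng/mL · Schedule – compound 1 h, then IL-6 6 h at 37 °C · Signal – luminescence from STAT3-driven luciferase reporter · Evaluation – percent of IL-6-only median luminescence · Benchmarks – IL-6-only high control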
STAT1 act-1: activators of IFN-gamma induced STAT1 signaling; NIH 3T3 STAT1-luciferase reporter, luminescence; 100% = IFN-gamma alone, no compound; hit rate 2.6% among 200,000; activation (% of control), % at 5.5 µM; AID 932;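 active = activation above the screen-wide mean activation plus 3 SD, cut at about 130% in these data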
STAT3 blocker: STAT3 signaling inhibition | AID 862 | U3A cells, IL-6 STAT3-luciferase reporter, luminescence; host cell line lacks STAT1 | inhibition, % at 5.5 µM | hit rate 0.89% among 190,000;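 active = inhibition above the mean inhibition across all screened compounds plus 3 SD, cut at about 44% in these data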
STAT3 act-2: STAT3 activation, confirmation assay | U3A STAT3-luciferase reporter, IL-6 potentiation, luminescence; U3A cells lack STAT1; 100 means same as IL-6 alone | shares compounds with STAT3 act-1 | hit rate 64% among 1,200 | potentiation (% of control), % at 5.7 µM;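 active = percent activation of the STAT3 luciferase reporter above a set limit taken from the earlier primary screen, cut at about 130% in these data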
NFkB act STAT3ct: activates NF-kappaB, counter-screen to STAT3 activators; shares compounds with STAT3 act-1; human cells, NF-kappaB reporter activation; activation (% of control), % at 5.7 µM; hit rate 11% among 1,200; AID 1309; in the data active = activation above about 120%;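 also: reporter induced by TNF-alpha stimulation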
STAT1 act-2: counter-screen for STAT3 activators: STAT1 activation; shares compounds with STAT3 act-1; NIH 3T3 STAT1-luciferase reporter, IFN-gamma, luminescence; activation (% of control), % at 5.7 µM; hit rate 13% among 1,200; AID 1318;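 active = activation above the solvent-only control well mean plus 3 SD, set per screening run, cut at about 120% in these data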
Of the large screens only hits and unclear results are named; the others gave an inactive call (follow-up assays come after a bar, where shown).

O=c1[nH]c2ccccc2cc1-c1noc(-c2cccnc2)n1	none
Cc1ccc(/C=N/n2cnc3sc(C)c(C)c3c2=O)o1	none
CC(OC(=O)c1cccnc1SCc1cc(=O)n2ccccc2n1)c1ccccn1 (stereo not drawn)	STAT3 act-1 153 | STAT3 act-2 134 | NFkB act STAT3ct inactive | STAT1 act-2 inactive
C=CCN(c1cccc(C(F)(F)F)c1)S(=O)(=O)c1cccc(C(=O)OCC(=O)NCCC)c1	none
c1ccc2[nH]c(-c3ccncc3)nc2c1	none
CCc1c(-c2ccccc2)nc2nc(C)c(C)nn12	none
Cc1ccc(C(=O)Nc2nccs2)cc1	NF-kB expr up 3.5, STAT3 act-1 144 | STAT3 act-2 165 | NFkB act STAT3ct inactive | STAT1 act-2 128
O=C(OCC(=O)N1CCN(C(=O)c2ccco2)CC1)c1cccc(S(=O)(=O)N2CCc3ccccc32)c1	none
Cc1sccc1/C=N/NC(=O)c1cccc2ccccc12	none
COC(=O)c1cc2c(s1)-c1ccccc1CC2	STAT3 act-1 164 | STAT3 act-2 150 | NFkB act STAT3ct inactive | STAT1 act-2 126
CC(C)NS(=O)(=O)c1ccc(OCC(=O)Nc2ccc(F)cc2)cc1	none
COc1ccccc1-c1nnc(Nc2nc3c(OC)cccc3s2)o1	STAT3 act-1 142 | STAT3 act-2 inactive | NFkB act STAT3ct 137 | STAT1 act-2 141
COCc1cc(=O)n2c(-c3ccccc3OC)n[nH]c2n1	STAT3 act-1 145 | STAT3 act-2 159 | NFkB act STAT3ct inactive | STAT1 act-2 inactive
COc1cc(OC)c(-c2nc3ccccc3s2)cc1OC	STAT3 act-1 149 | STAT3 act-2 154 | NFkB act STAT3ct inactive | STAT1 act-2 inactive
Cn1c(-c2c(N)n(CCc3ccccc3)c3nc4ccccc4nc23)nc2ccccc21	none
Cc1ccc(-n2nnnc2-c2nc3ccccc3s2)cc1	none
Cn1c(O)c(N=Nc2nc(-c3ccccc3)cs2)c2ccccc21	STAT3 act-1 147 | STAT3 act-2 159 | NFkB act STAT3ct inactive | STAT1 act-2 inactive
CCn1c(CSc2ncccn2)nnc1SCC(=O)N1CCc2ccccc21	STAT3 act-1 148 | STAT3 act-2 inactive | NFkB act STAT3ct inactive | STAT1 act-2 inactive
Cc1csc2nc(CSc3nncn3-c3ccccc3)c(Br)n12	none
O=C(c1ccco1)c1coc2c1cc(O)c1ccccc12	STAT3 act-1 161 | STAT3 act-2 164 | NFkB act STAT3ct inactive | STAT1 act-2 inactive
CCOC(=O)CC1C(=O)NCCN1C(=O)c1cc2c(=O)n3cccc(C)c3nc2s1 (stereo not drawn)	STAT3 act-1 164.1 | STAT3 act-2 138.7 | NFkB act STAT3ct inactive | STAT1 act-2 inactive
O=C(Nc1ccc2c(c1)oc1ccc(S(=O)(=O)N3CCCC3)cc12)C1CC1	STAT3 act-1 154.3 | STAT3 act-2 inactive | NFkB act STAT3ct inactive | STAT1 act-2 inactive
O=C(Nc1cccn2ncnc12)c1ccc(Cl)cc1	none
CC(C)CCN1CCN(CC#Cc2ccccc2)CC1CCO (stereo not drawn)	none
Nc1cc(F)ccc1N1CCCCCC1	none
N#Cc1cn(CC(=O)O)c2ccccc12	STAT3 act-1 140 | STAT3 act-2 140 | NFkB act STAT3ct inactive | STAT1 act-2 inactive
O=C1Cc2ccccc2C(=O)N1CCc1ccccc1	STAT3 act-1 155 | STAT3 act-2 136 | NFkB act STAT3ct inactive | STAT1 act-2 inactive
